Laboratory results published in PMC2233868 (The Journal of General Physiology, 2002).
Several values for one entry are separate records, joined by “and”; a condition that tells them apart may be missing. Identical values can stand only once. Entries after “also recorded” stand apart in the source; their conditions may differ. Like-named read-outs stand apart in the source and are kept apart here.

Key:
[1] = tested on: volume-regulated anion channels (VRAC); assay: Whole cell membrane current; conditions: for membrane leakiness: extracellular ATP 10 mM or higher, high concentrations of ADP; for r = k12(0)/k10(0) / δ, electrical distance of binding site inside the channel: pooled cells; for voltage dependence of VRAC block / effect on outward component of VRAC current: total nucleotide concentration 1 mM; for effect on outward component of VRAC current: HTS 17%
[2] = tested on: bovine aortic endothelial cells (BAEC); format: cell-based
[3] = tested on: cultured ciliary epithelial cells; conditions: ref Mitchell et al., 1998; cited from earlier work
prostate cancer cells = conditions: ref Sauer et al., 2000; cited from earlier work
[4] = tested on: bovine aortic endothelial cells (BAEC); conditions: disruption of the actin cytoskeleton; ref Koyama et al., 2001; cited from earlier work
[5] = tested on: bovine aortic endothelial cells (BAEC); assay: HTS-induced NO production, DAF-2 fluorescence; format: cell-based
Method in brief: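 NO was imaged with DAF-2 in first-subculture bovine aortic endothelial cells bathed in modified Krebs solution (1.5 mM Ca2+, pH 7.3), made hypotonic with distilled water. Fluorescence in each experiment was normalized to a reference image taken before the hypotonic challenge. n = cells examined; mean ± SEM; Student's unpaired t test, P < 0.05 significant.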

[6] = tested on: bovine aortic endothelial cells (BAEC); assay: HTS-induced Ca2+ oscillations, fura-2 fluorescence; format: cell-based; conditions: HTS 40%; glibenclamide 100 μM
[7] = tested on: bovine aortic endothelial cells (BAEC); assay: Ca2+ transients induced by exogenously applied ATP, fura-2; format: cell-based; conditions: exogenous ATP 1 μM
Method in brief: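 [Ca2+]i tracked by fura-2 fluorescence using digital fluorescence microscopy at room temperature (20–25°C). Mean ± SEM; Student's unpaired t test, P < 0.05 significant.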

[8] = tested on: large conductance anion channel (368 pS); conditions: ref Li et al., 2000; cited from earlier work
[9] = tested on: VRAC currents in BC3H1 and C2C12 cells; conditions: concentrations up to 100 μM; ref Voets et al., 1997; cited from earlier work
[10] = 10 or 20 mM extracellular ADP, extracellular Cl− 2 mM
[11] = fit to simplified Eq. 2, total nucleotide 1 mM
[12] = representative data, Figs. 4 C (dashed line) and 5 B, Eq. 2
[13] = fit to Eq. 1, extracellular ATP total 1 mM
[14] = representative cell, Fig. 4 C solid line, Eq. 1
[15] = 20% HTS, 10 min, fluoxetine 1 μM, glibenclamide 100 μM, tamoxifen 10 μM, verapamil 10 μM, P < 0.01

Compound: Nc1ncnc2c1ncn2[C@@H]1O[C@H](COP(=O)(O)OP(=O)(O)O)[C@@H](O)[C@H]1O [ADP]
- effect on outward component of VRAC current in low Cl− hypotonic solution ([1]; 1 mM extracellular ADP, extracellular Cl− 2 mM): still inhibited
- effect on inward current in low Cl− hypotonic solution [1, 10]: virtually no effect
- effect on outward current in low Cl− hypotonic solution [1, 10]: significantly enhanced
- membrane leakiness [1]: did not cause membrane leakiness
- r = k12(0)/k10(0) [1, 11]: 0.23 ± 0.05
- δ, electrical distance of binding site inside the channel [1, 11]: 0.48 ± 0.01
- r of the fitted curve [1, 12]: 0.26
- δ of the fitted curve [1, 12]: 0.40
- voltage dependence of VRAC block [1]: less voltage sensitive; also recorded: bell-shaped voltage-dependent inhibition

Compound: Nc1ncnc2c1ncn2[C@@H]1O[C@H](COP(=O)(O)O)[C@@H](O)[C@H]1O [AMP]
- voltage dependence of VRAC block [1]: weakly voltage-dependent

Compound: Nc1ncnc2c1ncn2[C@@H]1O[C@H](COP(=O)(O)OP(=O)(O)OP(=O)(O)O)[C@@H](O)[C@H]1O [ATP]
- activation of a VRAC-like current in isotonic solutions ([1]; exogenous ATP, isotonic solution): did not activate
- membrane leakiness [1]: induced membrane leakiness
- membrane potential of maximum inhibition of outward VRAC current ([1]; extracellular ATP total 1 mM, free 0.15 mM): 30–40 mV
- r = k12(0)/k10(0) [1, 13]: 0.38 ± 0.08
- δ, electrical distance of binding site inside the channel [1, 13]: 0.41 and 0.41 ± 0.03
- r = k12(0)/k10(0) [1, 11]: 0.42 ± 0.16
- δ, electrical distance of binding site inside the channel [1, 11]: 0.42 ± 0.02
- r of the fitted curve [1, 14]: 0.29
- δ of the fitted curve [1, 14]: 0.42
- r of the fitted curve [1, 12]: 0.22
- δ of the fitted curve [1, 12]: 0.43
- voltage dependence of VRAC block [1]: marked voltage dependency
- effect on outward component of VRAC current [1]: inhibited

Compound: C[C@H]1CCC/C=C/[C@@H]2C[C@H](O)C[C@H]2[C@H](O)/C=C/C(=O)O1 [Brefeldin A, brefeldin A]
- effect on HTS-induced VRAC currents ([1]; pretreated with 3 μg/ml for 2.5 h, HTS 20%, −50 mV and 100 mV): did not, however, affect
- effect on HTS-induced ATP release ([2]; pretreated with 3 μg/ml for 2.5 h, HTS 20%): did not, however, affect

Compound: Nc1ccn([C@@H]2O[C@H](COP(=O)(O)OP(=O)(O)OP(=O)(O)O)[C@@H](O)[C@H]2O)c(=O)n1 [CTP]
- r = k12(0)/k10(0) [1, 11]: 0.21 ± 0.09
- δ, electrical distance of binding site inside the channel [1, 11]: 0.47 ± 0.02
- r of the fitted curve [1, 12]: 0.057
- δ of the fitted curve [1, 12]: 0.44
- voltage dependence of VRAC block [1]: bell-shaped voltage-dependent inhibition

Compound: Nc1nc2c(ncn2[C@@H]2O[C@H](COP(=O)(O)OP(=O)(O)OP(=O)(O)O)[C@@H](O)[C@H]2O)c(=O)[nH]1 [GTP]
- r = k12(0)/k10(0) [1, 11]: 0.70 ± 0.30
- δ, electrical distance of binding site inside the channel [1, 11]: 0.41 ± 0.06
- r of the fitted curve [1, 12]: 0.24
- δ of the fitted curve [1, 12]: 0.44
- voltage dependence of VRAC block [1]: bell-shaped voltage-dependent inhibition

Compound: O=C(O)c1cc([N+](=O)[O-])ccc1NCCCc1ccccc1 [NPPB]
- effect on ATP release [3]: suppressed
- effect on ATP release (prostate cancer cells): suppressed

Compound: O=c1ccn([C@@H]2O[C@H](COP(=O)(O)OP(=O)(O)OP(=O)(O)O)[C@@H](O)[C@H]2O)c(=O)[nH]1 [UTP]
- r = k12(0)/k10(0) [1, 11]: 0.14 ± 0.05
- δ, electrical distance of binding site inside the channel [1, 11]: 0.39 ± 0.04
- r of the fitted curve [1, 12]: 0.13
- δ of the fitted curve [1, 12]: 0.42
- voltage dependence of VRAC block [1]: bell-shaped voltage-dependent inhibition

Compound: Nc1ncnc2c1ncn2[C@@H]1O[C@H](CO)[C@@H](O)[C@H]1O [adenosine]
- effect on outward component of VRAC current [1]: does not inhibit

Compound: C=C1[C@@H](C)[C@H]2[C@H](Cc3ccccc3)NC(=O)[C@]23OC(=O)/C=C/[C@H](O)CCC[C@@H](C)C/C=C/[C@H]3[C@@H]1O [cytochalasin B]
- effect on HTS-induced ATP release [4]: does not inhibit

Compound: CNCCC(Oc1ccc(C(F)(F)F)cc1)c1ccccc1 (centres unmarked) [fluoxetine]
- effect on HTS-induced NO production [5]: abolished
- effect on HTS-induced Ca2+ oscillations [6]: abolished
- effect on HTS-induced ATP release [2, 15]: Inhibition

Compound: COc1ccc(Cl)cc1C(=O)NCCc1ccc(S(=O)(=O)NC(=O)NC2CCCCC2)cc1 [glibenclamide]
- effect on HTS-induced NO production [5]: abolished
- effect on HTS-induced Ca2+ oscillations [6]: abolished
- effect on ADP-induced outward current ([1]; 100 μM, low Cl− hypotonic solution, unpublished data): suppressed
- effect on HTS-induced ATP release [2, 15]: Inhibition
- effect on Ca2+ transients induced by exogenously applied ATP [7]: did not affect

Compound: CC/C(=C(\c1ccccc1)c1ccc(OCCN(C)C)cc1)c1ccccc1 [tamoxifen]
- effect on large conductance anion channel [8]: activates
- effect on VRAC currents [9]: did not significantly inhibit
- effect on HTS-induced ATP release [2, 15]: Inhibition
- effect on ATP release (prostate cancer cells): effective

Compound: COc1ccc(CCN(C)CCCC(C#N)(c2ccc(OC)c(OC)c2)C(C)C)cc1OC (centres unmarked) [verapamil]
- effect on HTS-induced NO production [5]: abolished
- effect on HTS-induced Ca2+ oscillations [6]: abolished
- effect on HTS-induced ATP release [2, 15]: Inhibition
